The text below walks through data of ChEMBL document CHEMBL1153265, “Quinolines as a novel structural class of potent and selective PDE4 inhibitors: optimisation for oral administration” (Bioorg Med Chem Lett, 2009).

Molecules are shown by their SMILES. pIC50: −log10 of the molar value. In brackets after ≈: the same amount, converted by molar mass.

Data set [1] concerns the target 3',5'-cyclic-AMP phosphodiesterase 4B (Homo sapiens, UniProt Q07343). Kind of data set: Inhibition of human recombinant PDE4B by scintillation proximity assay. (SPA uses beads or plates that emit light when radiolabelled molecules are held near them.)
The test system of another data set is Blood. Kind of data set: Inhibition of LPS-induced TNFalpha production in human whole blood. The format is functional, tissue-based.
The nature of data set [2]: AUC in Sprague-Dawley CD rat at 1 mg/kg, po. Format: ADME, organism-based. Also on record: dose 1 mg/kg, route oral. As to conditions: plasma. The procedure, abridged: (§1)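 Male CD Sprague rats, each compound given intravenously and orally at 1 mg/kg. Pharmacokinetic parameters derived from both routes.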
A short description of data set [3]: Oral bioavailability in Sprague-Dawley CD rat at 1 mg/kg. Format: ADME, organism-based. As to conditions: in vivo. The method, boiled down: as §1
Data set [4] in a line: Clearance in Sprague-Dawley CD rat at 1 mg/kg, iv and 1 mg/kg, po. Format: ADME, organism-based. To be noted: in vivo. The procedure, abridged:
as §1

Data set [5] is described as follows: Solubility of the compound. The format is physicochemical.
A short description of data set [6]: Half life in Sprague-Dawley CD rat at 1 mg/kg, iv and 1 mg/kg, po. The format is ADME, organism-based. To be noted: in vivo. The procedure, abridged:
as §1

A short description of data set [7]: Selectivity for human recombinant PDE4B over PDE7.
Data set [8] is described as follows: Selectivity for human recombinant PDE4B over PDE6.
Data set [9] in a line: Selectivity for human recombinant PDE4B over PDE1.
The nature of data set [10]: Selectivity for human recombinant PDE4B over PDE2.
A further data set is filed under the species Homo sapiens. Kind of data set: Selectivity for human recombinant PDE4B over human recombinant PDE5. The procedure, abridged: (§2)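 Catalytic activity of human recombinant PDE4B, PDE3 purified from bovine aorta and human recombinant PDE5 was measured by scintillation proximity assay in 96-well format. Selectivity compares inhibition of PDE4B with inhibition of the other enzyme.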

The nature of data set [11]: Selectivity for human recombinant PDE4B over bovine aorta PDE3. Format: tissue-based. The method, boiled down: as §2

For orientation: pIC50 means −log10 of the IC50, conventionally taken in molar units. As a reminder, the AUC is concentration integrated over time. Read a low AUC as less exposure. A word on the bioavailability: it is dose-corrected exposure relative to a reference, in per cent. The low end stands for little systemic uptake, the high end for much systemic uptake. The solubility is the dissolved amount per volume that the medium holds. Lower therefore signals little dissolved substance. Usually half-life stands for the time in which the quantity being followed falls by half.

Chain of 3',5'-cyclic-AMP phosphodiesterase 4B (Q07343 whole entry): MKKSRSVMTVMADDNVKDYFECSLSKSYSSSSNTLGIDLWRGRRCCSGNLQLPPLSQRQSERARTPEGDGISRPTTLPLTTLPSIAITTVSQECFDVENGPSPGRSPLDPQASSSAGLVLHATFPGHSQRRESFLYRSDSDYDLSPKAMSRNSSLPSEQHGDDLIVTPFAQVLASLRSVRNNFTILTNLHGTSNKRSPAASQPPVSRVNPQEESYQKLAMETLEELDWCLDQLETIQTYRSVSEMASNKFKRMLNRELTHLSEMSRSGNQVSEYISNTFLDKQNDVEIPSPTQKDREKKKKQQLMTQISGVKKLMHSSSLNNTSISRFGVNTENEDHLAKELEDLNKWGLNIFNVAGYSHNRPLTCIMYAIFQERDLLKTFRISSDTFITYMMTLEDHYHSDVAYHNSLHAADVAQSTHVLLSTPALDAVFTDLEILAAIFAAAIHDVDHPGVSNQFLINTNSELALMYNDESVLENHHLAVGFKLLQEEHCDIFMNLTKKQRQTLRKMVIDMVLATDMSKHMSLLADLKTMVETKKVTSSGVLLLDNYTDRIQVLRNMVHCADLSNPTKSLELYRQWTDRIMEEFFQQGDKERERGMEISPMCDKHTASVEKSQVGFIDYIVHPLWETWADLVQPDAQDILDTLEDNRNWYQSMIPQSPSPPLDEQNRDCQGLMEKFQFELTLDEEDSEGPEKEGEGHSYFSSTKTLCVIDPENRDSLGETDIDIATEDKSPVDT

For the compound `COc1cc(Nc2c(C(N)=O)cnc3c(OC)cc(S(C)(=O)=O)cc23)ccc1F`, the figures for the pIC50 (in data set [1]; in the data set on Blood) were 8.30 and 6.60, respectively. This compound also had an AUC in [2] of 81 ng·h/mL.

For the compound `COc1cccc(Nc2c(C(=O)O)cnc3ccc(S(=O)(=O)c4ccccc4)cc23)c1`, the pIC50 in data set [1] was 4.90.

Consider `CS(=O)(=O)c1ccc2ncc(C(N)=O)c(Oc3cccc(Cl)c3)c2c1`, for which the pIC50 in data set [1] was 5.50.

On to `COc1cc(Nc2c(C(N)=O)cnc3c(F)cc(S(C)(=O)=O)cc23)ccc1F`, for which the pIC50 in the data set with Blood is 7.80.

As for `CS(=O)(=O)c1ccc2ncc(C(N)=O)c(N)c2c1`, in data set [1], the pIC50 is < 4.50.

For the compound `COc1cccc(Nc2cc(C(N)=O)nc3ccc(S(C)(=O)=O)cc23)c1`, in data set [1], the negative-log IC50 (pIC50) was 5.10.

`COc1cc(Nc2c(C(N)=O)cnc3ccc(S(C)(=O)=O)cc23)ccc1F` registered a bioavailability in data set [3] of 65%. In addition, the pIC50 in data set [1] is 7.50; in the data set with Blood, 6.80. In addition, the clearance in [4] worked out at 21 mL/min/kg. This compound yielded a solubility in [5] of 4 µg/mL (≈ 10.3 µM). The compound also showed a half-life in data set [6] of 1.9 h. Also, in [2], the AUC is 530 ng·h/mL.

In the case of `CS(=O)(=O)c1ccc2ncc(C(N)=O)c(Nc3cccc(CN)c3)c2c1`, the pIC50 in data set [1] is 7.10; with Blood it was 5.90.

`CNC(=O)c1cnc2ccc(S(C)(=O)=O)cc2c1Nc1cccc(OC)c1`: the pIC50 in data set [1] was 5.50.

On to `COc1cc(Nc2c(C(N)=O)cnc3c(C)cc(S(C)(=O)=O)cc23)ccc1F`, for which the bioavailability in data set [3] came to 82%. The fold change (FC) in data set [7], in data set [8], in data set [9] and in data set [10] was > 100 in each case. For the same compound, the values for the pIC50 (in data set [1]; with Blood) were 9.50 and 8.10, respectively. Besides, the clearance in data set [4] was 16 mL/min/kg. This compound displayed a solubility in data set [5] of 5 µg/mL (≈ 12.4 µM). This compound also gave a half-life in data set [6] of 1.6 h. Further, in [2], the area under the curve (AUC) was found to be 770 ng·h/mL.

As to `O=C(Nc1c(Cl)cncc1Cl)c1ccc(OC(F)F)c(OCC2CC2)c1` [ROFLUMILAST], the fold change (FC) (in the data set filed under Homo sapiens; in data set [11]) was > 300 each time. In the data set on Blood, this compound gave a pIC50 of 7.70.

Take `COc1cccc(Nc2c(C(N)=O)cnc3ccc(S(=O)(=O)c4ccccc4)cc23)c1`: in [1], the pIC50 is 8.80.

With `CS(=O)(=O)c1ccc2ncc(C(N)=O)c(Nc3cccc(O)c3)c2c1`, the fold change (FC) (in the data set listed under Homo sapiens; in [11]) was > 300 in each case. Further, the pIC50 in data set [1] is 7.00. In data set [5], this compound yielded a solubility of 30 µg/mL (≈ 83.9 µM).

Take `COc1cccc(Nc2c(-c3nnc(C)o3)cnc3ccc(S(C)(=O)=O)cc23)c1`: in data set [1], the pIC50 was 4.70.

For `CCc1cc(S(C)(=O)=O)cc2c(Nc3ccc(F)c(OC)c3)c(C(N)=O)cnc12`, the pIC50 in the data set with Blood was 7.90.

Take `CS(=O)(=O)c1ccc2ncc(C(N)=O)c(Sc3cccc(Cl)c3)c2c1`: in data set [1], the pIC50 is 4.70.

Regarding `CS(=O)(=O)c1ccc2ncc(C(N)=O)c(Nc3cccc(Cl)c3F)c2c1`, the bioavailability in data set [3] was 47%. In addition, the results for the negative logarithm of the IC50 (pIC50) (in [1]; in the data set with Blood) were 8.20 and 6.60, respectively. Further, the clearance in [4] was 13 mL/min/kg. This compound registered a solubility in data set [5] of 12 µg/mL (≈ 30.5 µM). Also, the half-life in data set [6] was 2 h.

`CS(=O)(=O)c1ccc2ncc(C(N)=O)c(NC3CCOCC3)c2c1`: the negative logarithm of the IC50 (pIC50) in [1] is < 4.50.

`COc1cc(Nc2c(C(N)=O)cnc3c(Cl)cc(S(C)(=O)=O)cc23)ccc1F`: in the data set on Blood, the pIC50 is 8.10. The compound further gave an AUC in data set [2] of 16 ng·h/mL.

As for `Cc1cc(S(C)(=O)=O)cc2c(Nc3cccc(C#N)c3)c(C(N)=O)cnc12`, the bioavailability in data set [3] turned out to be 27%. Besides, the fold change (FC) in [7], in [8], in data set [9] and in data set [10] was > 100 each time. In [4], the clearance stood at 19 mL/min/kg. The compound also had a negative-log IC50 (pIC50) in the data set on Blood of 7.60. The solubility in [5] turned out to be 18 µg/mL (≈ 47.3 µM). The same compound showed a half-life in data set [6] of 2.3 h.

Take `CS(=O)(=O)c1ccc2ncc(C(N)=O)c(Nc3cccc(Cl)c3)c2c1`: the values for the pIC50 (in [1]; with Blood) were 7.80 and 6.60, respectively. This compound displayed a solubility in data set [5] of 2 µg/mL (≈ 5.32 µM).

With `COc1cccc(Nc2c(-c3nc(C)no3)cnc3ccc(S(C)(=O)=O)cc23)c1`, the pIC50 in data set [1] is 4.80.

As to `CS(=O)(=O)c1ccc2ncc(C(N)=O)c(Nc3cccc(C#N)c3)c2c1`, the bioavailability in data set [3] is 23%. In addition, the pIC50 in data set [1] is 7.70; in the data set with Blood, 6.50. Also, the clearance in [4] was 16 mL/min/kg. For the same compound, the half-life in data set [6] was 0.9 h.

For the compound `CS(=O)(=O)c1ccc2ncc(C(N)=O)c(Nc3cccc(C(=O)O)c3)c2c1`, the pIC50 in data set [1] is 5.30.

Consider `CS(=O)(=O)c1ccc2ncc(C(N)=O)c(Nc3cccc4c3CCO4)c2c1`, for which the bioavailability in [3] was determined as 38%. Also, the values for the pIC50 (in [1]; in the data set with Blood) were 8.60 and 7.60, respectively. Besides, the clearance in data set [4] stood at 38 mL/min/kg. The same compound had a solubility in [5] of 43 µg/mL (≈ 112 µM). The compound also gave a half-life in data set [6] of 1.7 h.

In turn, `COc1cccc(Nc2c(C(N)=O)cnc3ccc(S(C)(=O)=O)cc23)c1` showed a bioavailability in [3] of 10%. The clearance in data set [4] is 10 mL/min/kg. For the same compound, the solubility in data set [5] came out at 5 µg/mL (≈ 13.5 µM). Also, the half-life in data set [6] was 1.1 h.

With `CN(c1cccc(Cl)c1)c1c(C(N)=O)cnc2ccc(S(C)(=O)=O)cc12`, the pIC50 in data set [1] was 6.00.

Turning to `COc1cccc(Nc2c(CN)cnc3ccc(S(=O)(=O)c4ccccc4)cc23)c1`, the pIC50 in [1] is 6.60.

In the case of `COc1cccc(Nc2c(C#N)cnc3ccc(S(C)(=O)=O)cc23)c1`, the negative logarithm of the IC50 (pIC50) in [1] was 6.30.

On to `CS(=O)(=O)c1ccc2ncc(C(N)=O)c(Nc3cccnc3)c2c1`, for which the pIC50 is 7.00 in data set [1] and 5.70 with Blood.
